Data set [1] deals with Pseudomonas. Nature of the data set: MIC by two-fold serial dilution. Type of data set: cell-based. Conditions: for MIC: two-fold serial dilution, at least three repeats.
The subject of data set [2] is Shewanella. The data set is described as follows: MIC by two-fold serial dilution. Type of data set: cell-based. The conditions noted are these: for MIC: two-fold serial dilution, at least three repeats.
In data set [3] the test system is Pseudomonas. Nature of the data set: Ultrastructural observation of treated bacteria. Format: cell-based. Conditions: cells treated with peptide.
The subject of data set [4] is Shewanella. The data set is described as follows: Cell membrane permeability, PI/FDA flow cytometry. The conditions noted are these: peptide at MIC, 37℃, 1 h; for bacteria distributed in Q1 and Q2 regions (disturbed membranes): Shewanella, sum of Q1 and Q2. Type of data set: cell-based.
Data set [5] deals with Pseudomonas. The data set is described as follows: Cell membrane permeability, PI/FDA flow cytometry. Type of data set: cell-based. The conditions noted are these: peptide at MIC, 37℃, 1 h, sum of Q1 and Q2.
Data set [6] is described as follows: Self-assembly morphology by TEM. Format: physicochemical. The conditions noted are these: aqueous solution, 1 mM.
Data set [7] can be described thus: Circular dichroism secondary structure. Conditions: aqueous solution, 190–270 nm. Format: physicochemical. In short, it runs like this:
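The test compound was dissolved in sterile PBS and in 2.5 % SDS buffer (a membrane-mimetic hydrophobic environment), then filtered through 0.22 µm. Spectra were scanned at 190-270 nm with 1 nm bandwidth and 0.5 s interval in a 0.1 cm cuvette. Ellipticity (mdeg) was converted to molar residue ellipticity using residue number, peptide concentration and path length.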
On the technique in general: Circular dichroism is the unequal absorption of left and right circularly polarised light.

Data set [8] has as its system Pseudomonas. The data set is described as follows: Cell wall permeability. Format: cell-based. The conditions noted are these: peptide at MIC, 37℃, 4 h. The essentials:
(§1)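 Bacteria from a national culture collection were incubated with the test compound at the MIC (the control received an equal volume of sterile water) at 37°C for 4 h. Samples were centrifuged at 4°C and 5000 x g for 10 min, and alkaline phosphatase (AKP) was measured in the supernatant. Each experiment was done at least three times, reported as mean ± SD.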

Data set [9] concerns Shewanella. Nature of the data set: Cell wall permeability. Format: cell-based. Conditions: peptide at MIC, 37℃, 4 h. The essentials: as §1

Ends that are not written are not given here. * marks the point of attachment. Dodecyl = CCCCCCCCCCCC*; Octyl = CCCCCCCC*

The term MIC denotes the lowest concentration found to suppress growth. A higher MIC goes with weaker potency. For AKATKAAKALLKLWLL [AL-16], the MIC against Pseudomonas [1] came out at 16 µM; in the data set with Shewanella [2] it was 128 µM.
On to “C12-AL-16: AL-16 with alkyl chain (C12) attached to the N-terminus (Dodecyl-AKATKAAKALLKLWLL)”, for which the MIC in the data set on Pseudomonas [1] and in the data set with Shewanella [2] was 4 µM in each case. In the data set with Pseudomonas [3], the “morphological changes of bacterial cells (TEM)” value was “bacterial contents were lost; however, the basic membrane structure was maintained”. The “bacteria distributed in Q1 and Q2 regions (disturbed membranes)” value in the data set with Shewanella [4] and with Pseudomonas [5] was > 98% in each case. In addition, the self-assembly morphology entry in [6] is recorded as “nanospheres in the form of micelles”. The secondary structure entry in [7] is recorded as “α-helix”.
As to “C8-AL-16: AL-16 with alkyl chain (C8) attached to the N-terminus (Octyl-AKATKAAKALLKLWLL)”, the MIC with Pseudomonas [1] and in the data set with Shewanella [2] was 4 µM throughout. The “morphological changes of bacterial cells (TEM)” value in the data set with Pseudomonas [3] was “disrupted by lysis, and the contents leaked, resulting in serious damage”. Besides, the “bacteria in Q1 region (PI-positive, FDA-negative)” value with Shewanella [4] (Shewanella (Fig. 4D), flow cytometry) came to 38.80%. Besides, the “bacteria distributed in Q1 and Q2 regions (disturbed membranes)” value with Shewanella [4] and with Pseudomonas [5] was > 98% in each case. Besides, the “cell wall permeability (AKP leakage)” value with Pseudomonas [8] and in the data set on Shewanella [9] was “significantly enhanced” each time. Also, the self-assembly morphology result in data set [6] is listed as “nanospheres in the form of micelles”. Besides, in data set [7], the secondary structure entry is listed as “β-folded structure”.
In the case of APATPAAPALLPLWLL [AP-16], the “antibacterial activity (in words)” value in the data set with Pseudomonas [1] (bacterial survival rate, S.2) is “no significant antibacterial activity”; in the data set on Shewanella [2] (bacterial survival rate, S.2) it was “no significant antibacterial activity”. Further, the self-assembly morphology entry in data set [6] is listed as “did not exhibit an evident self-assembly morphology”. In addition, in data set [7], the secondary structure result is listed as “randomly curled structure”.

The values above are taken from publication PMC10884804 (Food Chemistry: X, 2024).
